From PubChem
A selection: hits, their analogues and other compounds. The true share with any hit is near 2.7%.
Rpn11 inh – Rpn11 (human) deubiquitinase inhibition; human 26S proteasome, Ub4-pepOG fluorescence polarization; 20S core pre-blocked with epoxomicin; inhibition, % at 20 µM; 360,000 compounds, 0.59% hits; AID 588493;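 active means inhibition at 20 µM, scaled to each plate's controls, above about 33%, limit read from the data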
NadD inh – NadD (S. aureus) enzyme inhibition | purified NadD enzyme, colorimetric absorbance read-out | AID 602399 | inhibition, % at 20 µM | 360,000 compounds, 0.78% hits; in the data active means inhibition above about 26%
PP1 counter – counter-screen for PP5 inhibitors: inhibitors of human PP1-alpha; P62136; purified PP1alpha, OMFP fluorescence; inhibition, % at 6.7 µM; 320,000 compounds, 0.9% hits; AID 2235;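 active means inhibition above the mean inhibition of all tested compounds plus 3 SD, computed separately for each screening campaign, cut at about 15% in these data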
CSN inh – CSN deneddylation inhibition; Q92905; Purified CSN, SCF-Nedd8-OG deneddylation, fluorescence polarization; inhibition, % at 12.5 µM; 360,000 compounds, 0.38% hits; AID 651999;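 active means pattern-corrected inhibition above about 35%, with an unprinted fluorescence ratio check between 0.5 and 1.5, limit read from the data, passing the limit was not always enough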;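 further: 0% = enzyme with substrate and 100% = substrate without enzyme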
Target sequence (Q92905 whole entry, looked up, one chain of several): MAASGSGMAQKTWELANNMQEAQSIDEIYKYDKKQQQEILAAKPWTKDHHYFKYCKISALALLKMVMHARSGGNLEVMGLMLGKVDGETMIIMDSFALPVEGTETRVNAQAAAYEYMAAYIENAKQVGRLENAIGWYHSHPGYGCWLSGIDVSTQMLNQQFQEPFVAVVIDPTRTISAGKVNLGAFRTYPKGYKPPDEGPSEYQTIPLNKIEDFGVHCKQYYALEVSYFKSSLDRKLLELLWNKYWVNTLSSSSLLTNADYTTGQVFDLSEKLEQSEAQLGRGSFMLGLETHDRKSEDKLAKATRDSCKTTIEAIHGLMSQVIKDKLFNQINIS
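assay system = purified human Csn5 enzyme expressed in HEK293T cells | amount = 0.24 nM enzyme | buffer or medium = Tris/NaCl/DTT buffer, pH 7.5 | reagent = 10 nM SCFSkp2-Nedd8OG | compound = one concentration, 12.5 µM, 0.25% DMSO | times = 90 min reaction at room temperature | signal = FP | read-out basis = % inhibition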
HNF4A DNA FP – change in binding of human HNF4 alpha to DNA; P41235; HNF4a-FITC DNA binding, fluorescence polarization, 1 h; activity change, % at 10 µM; 360,000 compounds, 0.3% hits; in the data active means activity change above about 30%, passing the limit was not always enough
TPT1 inhibitor – blocks Candida albicans tRNA 2'-phosphotransferase | recombinant caTPT1, FP RNA substrate dephosphorylation | inhibition, % at 5 µM | 300,000 compounds, 0.81% hits | AID 1962;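 active means inhibition above the mean of all tested compounds plus 3 SD, set per screening campaign, cut at about 24% in these data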;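 further: plate controls were DMSO alone for no effect and ferristatin control at 100 nM for full effect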
PP1 confirm – human PP1 phosphatase inhibition, confirmation; shares compounds with PP1 counter; purified PP1alpha, OMFP substrate fluorescence; inhibition, % at 6.7 µM; 1,900 compounds, 52% hits; AID 2358;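 active means mean PP1 inhibition above a set limit taken from the earlier primary screen, cut at about 15% in these data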
PP5 counter – inhibits human PP5 phosphatase in PP1 counter-screen. shares compounds with PP1 counter. 1,900 compounds, 4% hits. inhibition, % at 6.7 µM. purified PP5c, OMFP fluorescence;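 active means mean PP5 inhibition over triplicate wells above about 9.5% taken from the earlier PP1 screen, limit read from the data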
* marks the source's active call; other numbers are inactive results; · = not tested or not shown.

SMILES	Rpn11 inh	NadD inh	PP1 counter	CSN inh	HNF4A DNA FP	TPT1 inhibitor	PP1 confirm	PP5 counter
COc1ccc(/C=C/C(=O)NC(=S)Nc2cc([N+](=O)[O-])ccc2O)cc1OC	-16	6	43*	2	-31	-1	39*	-2
COc1cccc(CNC(=O)CCS(=O)(=O)c2cc3c(cc2C)NC(=O)CO3)c1	-5	0	2	-6	-4	0	·	·
CCOc1ccc(NC(=NCc2ccc3c(c2)OCO3)SC2CC(=O)N(c3ccc(C(=O)O)cc3)C2=O)cc1 (centres undefined)	0	20	19*	7	0	0	8	6
O=C(O)c1cc(-c2ccc(N3CCOCC3)cc2)nn1-c1ccc(F)cc1	-2	0	42*	1	0	-1	31*	-4
COC(=O)c1ccc(/C=C/c2ccc3cccc(OC(C)=O)c3n2)cc1	1	2	20*	-3	0	-5	21*	-4
CC(C)(C)C1CCC2(CC1)Nc1cccc3cccc(c13)N2	2	6	31*	6	20	1	25*	4
Cc1ccc(Nc2c(-c3ccccn3)nc3ccc(C)cn23)cc1	14	6	71*	3	6	-4	42*	1
COc1ccccc1Sc1nc(-c2ccccn2)ncc1OC	1	4	44*	-5	-3	7	46*	-6
Cc1sc(NC(=O)CN2CCCC2)nc1-c1ccc2c(c1)CCN2C(=O)c1cccc(F)c1	2	16	5	0	6	0	·	·
COc1ccc([N+](=O)[O-])cc1NC(=O)c1ccc(Br)s1	0	4	18*	4	5	0	21*	-6
C#CCOCCOCCOCCNc1nc(N2CCN(C(=O)CCCCCCCCCCNC(=O)Cn3cc(CCCCCN)nn3)CC2)nc(N2CCN(C(=O)CCCCCCCCCCNC(=O)Cn3cc(CCCCCN)nn3)CC2)n1	17	10	33*	60*	38*	-6	9	-6
O=C(Cc1ccc(NC(=O)C2CCCN(C(=O)C3CCC3)C2)cc1)Nc1cccc(C(=O)N2CCCC2)c1 (centres undefined)	4	3	·	1	2	·	·	·
COc1ccc(NC2=Nc3ccccc3N3C2=Nc2c(c(C)nn2-c2ccc(C)cc2)C3c2cccnc2)cc1 (centres undefined)	0	17	-1	5	-1	3	·	·
CN(/N=C/c1cccc(Br)c1)C1=NS(=O)(=O)c2ccccc21	-7	1	·	-1	0	·	·	·
Cc1cccn2c(=O)c3cc(C(=O)NCCN4CCOCC4)n(C)c3nc12	-1	1	2	5	1	-1	·	·
CC1CC2(CCCCC2)N2C(=O)C(=O)c3cccc1c32 (centres undefined)	7	7	14	8	-4	0	·	·
O=c1/c(=C\c2cccn2-c2ccccc2)sc2nc3ccccc3n12	-13	-1	·	0	-8	·	·	·
CCCCCCN(C(=O)CCCCCN1C(=O)NC(c2ccc([N+](=O)[O-])cc2)C(C(=O)OCc2ccccc2)=C1C)C(C(=O)NCCCC)c1ccc(OCC(=O)OC)c(C(=O)OC)c1 (centres undefined)	·	·	23*	·	·	2	34*	2
C=Cn1cc[n+](CC(=O)c2ccc(-c3ccccc3)cc2)c1	0	-5	22*	1	5	0	-2	0
O=[N+]([O-])c1ccc(N2CCCCC2)c(Cl)c1N1CCCCC1	1	-1	47*	-1	-3	-3	-2	-3
CCCCn1cnc2c(c(-c3ccccc3)c(-c3ccccc3)n2Cc2ccco2)c1=N	-7	-9	4	4	-2	3	·	·
CCNC(=O)C1(C)CCN(C(=O)C(c2ccccc2)c2ccccc2)C1 (centres undefined)	0	-1	·	-3	-2	·	·	·
NC(=O)CC(NC(=O)c1ccccc1)c1ccc(N2CCN(c3ccc(F)cc3)CC2)c([N+](=O)[O-])c1 (centres undefined)	3	1	18*	-1	-3	-1	-52	-3
Cn1c2ccccc2c(=O)c2c(=O)n(Cc3ccco3)c(-c3ccc(Cl)cc3Cl)nc21	·	·	23*	·	·	0	8	-1
COc1ccc(-c2cc3nc4ccccc4n3c(N)c2C#N)cc1	19	3	18*	93	6	0	17*	-4
SMILES	Rpn11 inh	NadD inh	PP1 counter	CSN inh	HNF4A DNA FP	TPT1 inhibitor	PP1 confirm	PP5 counter
Nc1cc(=O)[nH]c(SCC(=O)N2CCN(S(=O)(=O)c3ccc4ccccc4c3)CC2)n1	10	11	-3	-7	0	2	·	·
O=C(NCCCCc1ccccc1)C12CN(Cc3ccccc3)CC1C(c1cccc([N+](=O)[O-])c1)=NO2 (centres undefined)	-7	1	24*	-5	2	-1	7	0
Cc1oc(-c2ccc(Cl)cc2)cc1-c1nn2c(-c3ccoc3C)nnc2s1	25	15	24*	36*	-27	19	19*	1
CC(=O)N/C(=C\c1ccccc1)C(=O)OCC(=O)N(C)C1CCS(=O)(=O)C1 (centres undefined)	-1	-6	·	2	2	·	·	·
O=C(NC(c1ccc(-c2ccccc2)cc1)c1cnccn1)C1CCN(Cc2cccs2)CC1 (centres undefined)	4	-7	·	0	3	·	·	·
CN1CCN(NC(=O)Nc2ccc(F)cc2)CC1	4	2	·	-1	-3	·	·	·
COc1ccc(CN(C)C(=O)Cc2ccc(S(=O)(=O)N3CCOCC3)s2)cc1OC	-16	-1	-2	-2	2	·	·	·
C[C@H](CO)N1C[C@H](C)[C@@H](CN(C)C(=O)OCc2ccccc2)OCc2cn(nn2)CCCC1=O	0	7	·	3	-1	·	·	·
COc1ccc(-c2nn(-c3ccccc3)cc2/C=C2/SC(=S)N(CCC(=O)O)C2=O)c(C)c1	10	25	8	7	-6	0	·	·
O=C(Nc1ccccc1C(=O)Nc1ccccn1)c1cc(F)c(F)cc1Cl	3	-9	·	1	1	·	·	·
COC(=O)[C@@]1(Cc2ccc(F)cc2)[C@H]2c3cc(C(=O)N4CCCC4)n(Cc4cc(C)n(C)n4)c3C[C@H]2CN1C(=O)c1ccccc1	·	-6	·	-4	-5	·	·	·
C#CCOCCOCCOCCNc1nc(N2CCN(C(=O)CCCCCCCCCCNC(=O)Cn3cc(C[C@@H](C)O)nn3)CC2)nc(N2CCN(C(=O)CCCCCCCCCCNC(=O)[C@H](CCCCN)n3cc(CCCC(=O)O)nn3)CC2)n1	-2	7	-1	5	3	4	·	·
CCCN1C(=O)c2ccccc2NC1c1ccc(Cl)c(Cl)c1 (centres undefined)	-1	-9	-5	-3	-1	-1	·	·
O=C(NCC1CCCO1)c1nc(Cn2ccc([N+](=O)[O-])n2)no1 (centres undefined)	-10	-6	21*	0	-3	-8	-5	-5
